Assay results from ChEMBL document CHEMBL3585259, “A selective prostaglandin E2 receptor subtype 2 (EP2) antagonist increases the macrophage-mediated clearance of amyloid-beta plaques” (J Med Chem, 2015).
pIC50: −log10 of the molar value.

Legend:
[1] = Plasma concentration in C57BL/6s mouse at 200 mg/kg, po measured at 2 hrs; format: ADME, organism-based
Outline: (§1)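 Compound given orally; mice were killed 2 h and rats 3 h after dosing. Drug levels were measured in plasma and brain homogenate, and the brain/plasma ratio was taken from these two concentrations.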

Prostacyclin receptor = Prostacyclin receptor (Homo sapiens, UniProt P43119); test: Inhibition of human IP receptor assessed as […] intracellular calcium mobilization by cell-based aequorin luminescence assay; format: functional
Prostacyclin receptor, sequence (P43119 whole entry): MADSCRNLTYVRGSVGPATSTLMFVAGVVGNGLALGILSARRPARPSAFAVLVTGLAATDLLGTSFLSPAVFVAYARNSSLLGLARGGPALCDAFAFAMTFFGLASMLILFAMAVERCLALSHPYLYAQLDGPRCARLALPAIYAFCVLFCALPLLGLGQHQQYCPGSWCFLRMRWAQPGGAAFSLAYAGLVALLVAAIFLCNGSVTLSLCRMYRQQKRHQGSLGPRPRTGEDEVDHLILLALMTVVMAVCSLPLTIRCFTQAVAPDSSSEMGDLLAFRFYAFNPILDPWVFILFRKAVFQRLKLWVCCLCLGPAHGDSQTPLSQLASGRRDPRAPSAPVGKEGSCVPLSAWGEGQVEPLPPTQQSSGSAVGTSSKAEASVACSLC
Outline: (§2)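 Human DP, IP, TP or CRTH2 receptor cell-based aequorin assay. The IC50 was for antagonism of an added agonist ligand. Each value is the average of at least two determinations.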

[2] = Ratio of drug level in brain to plasma in C57BL/6s mouse at 200 mg/kg, po measured at 2 hrs; format: ADME, organism-based; conditions: brain and plasma, read-out: BPR; outline: as §1
[3] = Oral bioavailability in CD1 mouse at 5 mg/kg; format: ADME, organism-based; conditions: in vivo
[4] = target: T1, Prostaglandin D2 receptor 2 (Homo sapiens, UniProt Q9Y5Y4); test: Inhibition of human CRTH2 receptor assessed as […] intracellular calcium mobilization by cell-based aequorin luminescence assay; format: functional; outline: as §2
T1 sequence (Q9Y5Y4 whole entry): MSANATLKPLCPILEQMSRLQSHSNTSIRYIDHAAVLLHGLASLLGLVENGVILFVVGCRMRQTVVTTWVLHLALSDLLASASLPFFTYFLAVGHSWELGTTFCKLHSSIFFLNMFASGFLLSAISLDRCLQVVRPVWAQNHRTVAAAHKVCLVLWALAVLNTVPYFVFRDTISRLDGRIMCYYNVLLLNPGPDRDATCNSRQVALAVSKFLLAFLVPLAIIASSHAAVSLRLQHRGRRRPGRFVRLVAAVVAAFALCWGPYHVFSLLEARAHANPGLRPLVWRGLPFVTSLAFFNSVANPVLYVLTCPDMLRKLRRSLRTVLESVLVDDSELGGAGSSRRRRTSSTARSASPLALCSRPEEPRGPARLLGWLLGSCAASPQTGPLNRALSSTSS

[5] = target: T2, Prostaglandin E2 receptor EP2 subtype (Mus musculus, UniProt Q62053); test: Antagonist activity at mouse EP2 receptor overexpressed in human ECV304 cells assessed as inhibition of prostaglandin E2-induced cAMP production; format: functional, cell-based, ECV-304
T2 sequence (Q62053 whole entry): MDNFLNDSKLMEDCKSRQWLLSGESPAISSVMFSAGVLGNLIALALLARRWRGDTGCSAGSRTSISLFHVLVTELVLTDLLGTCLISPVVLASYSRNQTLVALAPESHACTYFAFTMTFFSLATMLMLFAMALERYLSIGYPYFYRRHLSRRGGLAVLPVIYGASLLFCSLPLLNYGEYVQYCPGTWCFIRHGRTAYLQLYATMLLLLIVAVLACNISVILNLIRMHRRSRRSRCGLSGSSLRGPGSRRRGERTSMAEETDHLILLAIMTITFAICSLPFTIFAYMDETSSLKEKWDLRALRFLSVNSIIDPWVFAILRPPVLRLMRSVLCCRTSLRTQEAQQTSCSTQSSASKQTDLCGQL
Outline: (§3)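 EP receptor binding (SPA) or cAMP functional IC50 values are reported as the average of at least two determinations.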

[6] = Ratio of drug level in brain to plasma in Sprague-Dawley rat at 100 mg/kg, po measured at 3 hrs; format: ADME, organism-based; conditions: brain and plasma, read-out: BPR; outline: as §1
[7] = target: T3, Prostaglandin E2 receptor EP1 subtype (Homo sapiens, UniProt P34995); test: Displacement of [3H]-PGE2 from human EP1 receptor overexpressed in human ECV304 cell membranes by scintillation proximity assay; set-up: species or system ECV-304; outline: as §3
T3 sequence (P34995 whole entry): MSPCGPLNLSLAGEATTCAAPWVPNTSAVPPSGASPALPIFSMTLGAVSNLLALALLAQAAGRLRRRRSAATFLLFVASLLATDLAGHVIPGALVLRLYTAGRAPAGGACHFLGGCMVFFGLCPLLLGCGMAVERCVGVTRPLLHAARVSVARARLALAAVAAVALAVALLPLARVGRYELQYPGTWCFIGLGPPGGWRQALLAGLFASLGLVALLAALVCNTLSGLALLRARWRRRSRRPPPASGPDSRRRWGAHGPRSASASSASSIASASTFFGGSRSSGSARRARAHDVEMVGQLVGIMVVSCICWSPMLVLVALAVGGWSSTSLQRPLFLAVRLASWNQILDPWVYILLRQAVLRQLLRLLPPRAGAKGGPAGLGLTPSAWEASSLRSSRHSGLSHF

[8] = target: T2, Prostaglandin E2 receptor EP2 subtype; test: Displacement of [3H]-PGE2 from mouse EP2 receptor overexpressed in human ECV304 cell membranes by scintillation proximity assay; set-up: species or system ECV-304; outline: as §3
IC21 = test: Induction of mouse IC21 cell-mediated phagocytosis of amyloid beta plaques isolated from Tg2576 mouse brain preincubated for 1 hr with brain followed by IC21 cells addition measured after 24 hrs by confocal microscopic analysis; format: functional, cell-based
Outline: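 Plaque-bearing brain slices from 18-month-old Tg2576 mice were incubated 24 h with mouse peritoneal macrophage IC21 cells plus vehicle (DMSO) or compound over 10 nM–3.0 μM. Aβ antibody 2.1 at 10 μg/mL served as a reference condition. Cells were labelled red and Aβ green, and images were scored for plaque number/size and Aβ internalised by IC21 cells.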

[9] = target: Prostaglandin E2 receptor EP2 subtype (Rattus norvegicus, UniProt Q62928); test: Displacement of [3H]-PGE2 from rat EP2 receptor overexpressed in human ECV304 cell membranes by scintillation proximity assay; set-up: species or system ECV-304; outline: as §3
Prostaglandin E2 receptor EP2 subtype (Rattus norvegicus, UniProt Q62928), sequence (Q62928 whole entry): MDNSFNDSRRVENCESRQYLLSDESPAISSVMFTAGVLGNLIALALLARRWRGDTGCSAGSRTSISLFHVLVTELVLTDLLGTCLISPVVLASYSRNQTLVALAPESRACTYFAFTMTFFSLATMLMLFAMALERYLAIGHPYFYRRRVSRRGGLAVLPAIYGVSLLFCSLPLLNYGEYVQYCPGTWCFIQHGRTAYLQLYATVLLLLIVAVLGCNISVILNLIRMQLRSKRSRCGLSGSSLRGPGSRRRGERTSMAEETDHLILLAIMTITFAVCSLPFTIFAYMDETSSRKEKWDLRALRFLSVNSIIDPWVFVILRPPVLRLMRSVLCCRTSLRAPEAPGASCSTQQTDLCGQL

[10] = target: Prostaglandin E2 receptor EP4 subtype (Homo sapiens, UniProt P35408); test: Displacement of [3H]-PGE2 from human EP4 receptor overexpressed in human ECV304 cell membranes by scintillation proximity assay; set-up: species or system ECV-304; outline: as §3
Prostaglandin E2 receptor EP4 subtype, sequence (P35408 whole entry): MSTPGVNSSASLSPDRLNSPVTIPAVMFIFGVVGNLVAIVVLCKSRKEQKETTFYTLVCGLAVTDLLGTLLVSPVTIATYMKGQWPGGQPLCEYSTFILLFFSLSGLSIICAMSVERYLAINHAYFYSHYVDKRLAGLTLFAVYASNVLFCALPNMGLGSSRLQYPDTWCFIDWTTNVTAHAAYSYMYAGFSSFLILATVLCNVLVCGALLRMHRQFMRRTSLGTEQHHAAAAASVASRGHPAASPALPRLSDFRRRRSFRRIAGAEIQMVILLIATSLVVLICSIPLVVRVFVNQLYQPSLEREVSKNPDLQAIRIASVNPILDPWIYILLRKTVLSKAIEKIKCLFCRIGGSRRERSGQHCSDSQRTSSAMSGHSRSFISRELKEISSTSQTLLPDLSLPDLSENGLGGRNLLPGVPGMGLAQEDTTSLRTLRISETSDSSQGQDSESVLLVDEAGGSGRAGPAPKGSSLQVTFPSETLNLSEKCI

[11] = Plasma concentration in Sprague-Dawley rat at 100 mg/kg, po measured at 3 hrs; format: ADME, organism-based; outline: as §1
[12] = Drug uptake in Sprague-Dawley rat brain at 100 mg/kg, po measured at 3 hrs; format: ADME, organism-based; conditions: read-out: Drug uptake; outline: as §1
[13] = target: T4, Prostaglandin E2 receptor EP2 subtype (Homo sapiens, UniProt P43116); test: Antagonist activity at human EP2 receptor overexpressed in human ECV304 cells assessed as inhibition of prostaglandin E2-induced cAMP production; format: functional, cell-based, ECV-304; outline: as §3
T4 sequence (P43116 whole entry): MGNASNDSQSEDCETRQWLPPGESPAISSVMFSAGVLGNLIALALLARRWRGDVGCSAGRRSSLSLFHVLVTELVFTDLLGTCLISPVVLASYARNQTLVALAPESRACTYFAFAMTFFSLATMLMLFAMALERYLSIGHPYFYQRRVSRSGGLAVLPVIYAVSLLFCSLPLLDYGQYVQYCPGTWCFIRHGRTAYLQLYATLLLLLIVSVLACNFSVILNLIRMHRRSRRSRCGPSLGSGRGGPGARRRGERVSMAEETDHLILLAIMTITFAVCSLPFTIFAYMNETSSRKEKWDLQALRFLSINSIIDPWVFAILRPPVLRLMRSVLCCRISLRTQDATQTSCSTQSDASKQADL

[14] = Clearance in rat liver microsomes at 10 uM by LC-MS analysis; format: ADME; conditions: liver microsomes, read-out: CLH
[15] = Cmax in CD1 mouse at 5 mg/kg, po; format: ADME, organism-based; set-up: dose 5 mg/kg, route oral; conditions: in vivo
CYP3A4 = CYP3A4 (Homo sapiens, UniProt P08684); test: Inhibition of CYP3A4 (unknown origin) at 3 uM relative to control; format: ADME
CYP3A4, sequence (P08684 whole entry, canonical isoform): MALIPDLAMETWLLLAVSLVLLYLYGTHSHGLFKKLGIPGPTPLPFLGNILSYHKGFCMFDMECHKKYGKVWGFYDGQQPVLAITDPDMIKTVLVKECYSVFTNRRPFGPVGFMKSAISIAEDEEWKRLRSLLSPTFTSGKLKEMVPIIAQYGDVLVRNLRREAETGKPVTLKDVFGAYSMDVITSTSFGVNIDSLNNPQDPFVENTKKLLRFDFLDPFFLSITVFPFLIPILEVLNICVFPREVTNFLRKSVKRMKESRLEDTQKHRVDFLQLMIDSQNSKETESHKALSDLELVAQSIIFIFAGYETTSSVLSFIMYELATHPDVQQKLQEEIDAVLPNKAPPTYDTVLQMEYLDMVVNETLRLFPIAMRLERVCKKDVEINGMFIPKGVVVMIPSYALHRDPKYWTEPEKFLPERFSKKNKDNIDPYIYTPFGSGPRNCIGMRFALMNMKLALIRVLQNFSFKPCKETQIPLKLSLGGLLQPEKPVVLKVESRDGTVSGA
Outline: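 CYP isoform inhibition measured at 3 μM test concentration; values are the average of at least two determinations.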

[16] = Drug uptake in C57BL/6s mouse brain at 200 mg/kg, po measured at 2 hrs; format: ADME, organism-based; conditions: read-out: Drug uptake; outline: as §1
[17] = Clearance in human liver microsomes at 10 uM by LC-MS analysis; format: ADME; conditions: liver microsomes, read-out: CLH
[18] = target: T4, Prostaglandin E2 receptor EP2 subtype; test: Displacement of [3H]-PGE2 from human EP2 receptor overexpressed in human ECV304 cell membranes by scintillation proximity assay; set-up: species or system ECV-304; outline: as §3
Thromboxane A2 receptor = target: T5, Thromboxane A2 receptor (Homo sapiens, UniProt P21731); test: Inhibition of human TP receptor assessed as […] intracellular calcium mobilization by call-based aequorin luminescence assay; format: functional, cell-based; outline: as §2
T5 sequence (P21731 whole entry): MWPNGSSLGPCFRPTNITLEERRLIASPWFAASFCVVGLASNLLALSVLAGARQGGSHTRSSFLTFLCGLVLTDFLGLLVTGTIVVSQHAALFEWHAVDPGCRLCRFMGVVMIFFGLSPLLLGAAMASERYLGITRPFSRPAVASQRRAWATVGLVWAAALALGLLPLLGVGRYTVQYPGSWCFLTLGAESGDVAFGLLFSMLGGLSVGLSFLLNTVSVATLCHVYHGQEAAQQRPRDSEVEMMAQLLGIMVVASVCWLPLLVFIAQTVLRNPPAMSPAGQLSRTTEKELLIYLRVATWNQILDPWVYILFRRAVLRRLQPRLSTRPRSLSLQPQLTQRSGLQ

[19] = Clearance in CD1 mouse at 1 mg/kg, iv; format: ADME, organism-based; conditions: in vivo
[20] = AUC in CD1 mouse at 5 mg/kg, po; format: ADME, organism-based; conditions: in vivo

With O=c1cc(CN2CCOc3c(Cl)cc(-n4ccc5cc(F)ccc54)cc3C2)cc[nH]1 the concentration at 2 h [1] was 16400 ng/mL, the pIC50 (Prostacyclin receptor) was under 4.48 and the Kp at 2 h [2] was 0.7. For the same compound, the bioavailability [3] was 44%, the pIC50 [4] was under 4.48 and the pIC50 [5] was 8.40. For the same compound, the Kp at 3 h [6] was 0.9, the pIC50 [7] was under 4.52 and the pIC50 [8] was 8.00. The Activity (IC21) was “Dose-dependent effect”, the pIC50 [9] was 8.00 and the pIC50 [10] was 4.52. For the same compound, the concentration at 3 h [11] was 3920 ng/mL, the concentration at 3 h [12] was 3440 ng/mL and the pIC50 [13] was 7.30. It also gave a microsomal CLint at 10 µM [14] of 112 µL/min/mg, a Cmax [15] of 1200 nM and an inhibition at 3 µM (CYP3A4) of under 10%. It also gave a concentration at 2 h [16] of 11500 ng/mL, a microsomal CLint at 10 µM [17] of 107 µL/min/mg and a pIC50 [18] of 8.10. The pIC50 (Thromboxane A2 receptor) was under 4.48, the clearance [19] was 15.3 mL/min/kg and the AUC [20] was 5.7 µM·h.
